From ChEMBL document CHEMBL4627259, “Discovery of LY3325656: A GPR142 agonist suitable for clinical testing in human” (Bioorg Med Chem Lett, 2020)
Calls of active or inactive are those of the source. The calls are words filed in the database; no cut-off is given here.

How the values were obtained:
[1] = target: T1, Probable G-protein coupled receptor 142 (Homo sapiens, UniProt Q7Z601); assay: Agonist activity at human GPR142 receptor expressed in HEK293 cells assessed as accumulation of inositol phosphate incubated for 1 hr followed by IP1-d2 addition by HTRF assay; assay type: functional, cell-based
T1 sequence (Q7Z601 whole entry): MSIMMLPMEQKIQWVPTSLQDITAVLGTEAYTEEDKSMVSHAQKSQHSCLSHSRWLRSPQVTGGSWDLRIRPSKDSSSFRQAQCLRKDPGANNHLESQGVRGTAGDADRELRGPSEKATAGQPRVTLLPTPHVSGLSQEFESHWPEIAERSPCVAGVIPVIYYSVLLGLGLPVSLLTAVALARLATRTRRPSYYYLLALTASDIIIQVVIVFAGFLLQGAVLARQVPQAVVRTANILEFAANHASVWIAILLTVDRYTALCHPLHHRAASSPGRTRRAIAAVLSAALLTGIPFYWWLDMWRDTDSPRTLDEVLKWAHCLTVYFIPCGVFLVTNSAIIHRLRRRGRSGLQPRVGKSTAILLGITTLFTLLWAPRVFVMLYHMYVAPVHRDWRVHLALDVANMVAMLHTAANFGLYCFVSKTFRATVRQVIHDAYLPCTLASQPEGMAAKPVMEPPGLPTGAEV
Outline: (§1)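 HEK293 cells stably expressing human GPR142 (DMEM, 10% FBS, 800 ug/mL G418, 37 °C, 5% CO2), seeded 5000 cells/well and left 18 h to attach. Compounds added at 30 uM to 1 nM, 1 h incubation in HBSS (+Ca, +Mg), 0.1% BSA, 50 mM LiCl, 20 mM HEPES pH 7.2. IP-1 HTRF read-out: IP1-d2 then cryptate, 1 h at 25 °C, 665/620 nm ratio converted via IP-1 standard curve; EC50 by 4-parameter logistic fit.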

[2] = Drug metabolism in mouse microsomes assessed as drug turnover at 20 uM measured after 30 mins by LCMS analysis; assay type: ADME, Microsome; details: read-out: Drug metabolism
Outline: (§2)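 High-throughput microsomal stability: compound at 20 uM incubated with mouse, rat, dog or human liver microsomes at 37 °C; percent parent remaining measured after 30 min and reported as % turnover.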

[3] = Drug metabolism in rat microsomes assessed as drug turnover at 20 uM measured after 30 mins by LCMS analysis; assay type: ADME, Microsome; details: read-out: Drug metabolism; outline: as §2
[4] = Drug metabolism in dog microsomes assessed as drug turnover at 20 uM measured after 30 mins by LCMS analysis; assay type: ADME, Canis lupus familiaris, Microsome; details: read-out: Drug metabolism; outline: as §2
[5] = Drug metabolism in human microsomes assessed as drug turnover at 20 uM measured after 30 mins by LCMS analysis; assay type: ADME, Microsome; details: read-out: Drug metabolism; outline: as §2
[6] = Clearance in rat at 1 mg/kg, iv or 10 mg/kg, po; assay type: ADME, organism-based; details: in vivo
[7] = Volume of distribution at steady state in rat at 1 mg/kg, iv or 10 mg/kg, po; assay type: ADME, organism-based; details: in vivo, read-out: Vdss
[8] = Oral bioavailability in rat at 10 mg/kg; assay type: ADME, organism-based; details: in vivo
[9] = Clearance in dog at 1 mg/kg, iv or 5 mg/kg, po; assay type: ADME, organism-based, Canis lupus familiaris; details: in vivo
[10] = Volume of distribution at steady state in dog at 1 mg/kg, iv or 5 mg/kg, po; assay type: ADME, organism-based, Canis lupus familiaris; details: in vivo, read-out: Vdss
[11] = Oral bioavailability in dog at 5 mg/kg; assay type: ADME, organism-based, Canis lupus familiaris; details: in vivo
CYP3A4 = CYP3A4 (Homo sapiens, UniProt P08684); assay: Inhibition of CYP3A4 (unknown origin) at 10 uM relative to control; assay type: ADME
CYP2C9 = CYP2C9 (Homo sapiens, UniProt P11712); assay: Inhibition of CYP2C9 (unknown origin) at 10 uM relative to control; assay type: ADME
CYP2D6 = CYP2D6 (Homo sapiens, UniProt P10635); assay: Inhibition of CYP2D6 (unknown origin) at 10 uM relative to control; assay type: ADME
[12] = Solubility of compound at pH 2 to 7.5; assay type: physicochemical; details: buffer
[13] = Permeability of compound; assay type: ADME; details: not told
[14] = Toxicity in rat assessed as NOAEL administered as repeated dose for 1 month; details: in vivo
[15] = Toxicity in dog assessed as NOAEL administered as repeated dose for 1 month; set-up: species or system Canis lupus familiaris; details: in vivo
[16] = Dissociation constant, pKa of compound; assay type: physicochemical
[17] = Fractional renal clearance in dog at 1 mg/kg, iv or 5 mg/kg, po; assay type: ADME, organism-based, Canis lupus familiaris; details: in vivo
Cytochrome P450 3A4 = Cytochrome P450 3A4 (Homo sapiens, UniProt P08684); assay: Induction of CYP3A4 (unknown origin) at 10 uM; assay type: ADME
Cytochrome P450 2C9 = Cytochrome P450 2C9 (Homo sapiens, UniProt P11712); assay: Induction of CYP2C9 (unknown origin) at 10 uM; assay type: ADME
Cytochrome P450 2D6 = Cytochrome P450 2D6 (Homo sapiens, UniProt P10635); assay: Induction of CYP2D6 (unknown origin) at 10 uM; assay type: ADME
[18] = target: T2, Probable G-protein coupled receptor 142 (Homo sapiens) (UniProt Q7Z601); assay: Agonist activity at human GPR142 receptor expressed in HEK293 cells assessed as accumulation of inositol phosphate at 30 uM to 1 nM incubated for 1 hr followed by IP1-d2 addition by HTRF assay relative to control; assay type: functional, cell-based; outline: as §1
T2 sequence (whole entry): T1 sequence (Q7Z601 whole entry)

Mus musculus [19] = assay: Hypoglycemic activity in po dosed lean C57BL/6J mouse assessed as reduction in glucose level administered 30 mins prior to glucose challenge measured for 60 mins by IPGTT; assay type: functional, organism-based
Outline: (§3)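 IPGTT in male C57BL/6 mice, lean or diet-induced obese; compound given orally 30 min before intraperitoneal glucose load; blood glucose followed over time. Mean ± SEM, n=5 per group, compared with vehicle (p<0.05, 0.01, 0.001).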

Mus musculus [20] = assay: Hypoglycemic activity in diet-induced obese C57BL/6J mouse assessed as reduction in glucose level at 15 mg/kg, po administered 30 mins prior to glucose challenge measured for 120 mins by IPGTT; assay type: functional, organism-based; outline: as §3
Mus musculus [21] = assay: Hypoglycemic activity in diet-induced obese C57BL/6J mouse assessed as increase in plasma insulin secretion at 10 mg/kg, po administered 30 mins prior to glucose challenge measured after 15 mins by IPGTT; assay type: functional, organism-based; details: 15 mg/kg, in the assay text read “15 mg/kg” for “10 mg/kg”
Outline: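 IPGTT in male diet-induced obese mice; compound given orally 30 min before intraperitoneal glucose; plasma insulin measured. Mean ± SEM, n=5 per group, versus vehicle.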

Mus musculus [22] = assay: Hypoglycemic activity in diet-induced obese C57BL/6J mouse assessed as reduction in glucose level at 15 mg/kg, po co-administered with 5 mg/kg DPP-4 inhibitor, sitagliptin 30 mins prior to glucose challenge measured after 120 mins by IPGTT; assay type: functional, organism-based; outline: as §3
Mus musculus [23] = assay: Hypoglycemic activity in diet-induced obese C57BL/6J mouse assessed as increase in insulin secretion at 15 mg/kg, po co-administered with 5 mg/kg DPP-4 inhibitor, sitagliptin 30 mins prior to glucose challenge measured after 15 mins by IPGTT; assay type: functional, organism-based
Mus musculus [24] = assay: Hypoglycemic activity in lean C57BL/6J mouse assessed as reduction in glucose level at 0.01 mg/kg, po administered 30 mins prior to glucose challenge measured for 60 mins by IPGTT; assay type: functional; outline: as §3
Mus musculus [25] = assay: Hypoglycemic activity in lean C57BL/6J mouse assessed as reduction in glucose level at 0.03 mg/kg, po administered 30 mins prior to glucose challenge measured for 60 mins by IPGTT; assay type: functional; outline: as §3
Mus musculus [26] = assay: Hypoglycemic activity in lean C57BL/6J mouse assessed as reduction in glucose level at 0.1 mg/kg, po administered 30 mins prior to glucose challenge measured for 60 mins by IPGTT; assay type: functional; outline: as §3
Mus musculus [27] = assay: Hypoglycemic activity in lean C57BL/6J mouse assessed as reduction in glucose level at 0.3 mg/kg, po administered 30 mins prior to glucose challenge measured for 60 mins by IPGTT; assay type: functional; outline: as §3
Mus musculus [28] = assay: Hypoglycemic activity in lean C57BL/6J mouse assessed as reduction in glucose level at 1 mg/kg, po administered 30 mins prior to glucose challenge measured for 60 mins by IPGTT; assay type: functional; outline: as §3
Mus musculus [29] = assay: Hypoglycemic activity in lean C57BL/6J mouse assessed as reduction in glucose level at 10 mg/kg, po administered 30 mins prior to glucose challenge measured for 60 mins by IPGTT; assay type: functional; outline: as §3
[30] = Hypoglycemic activity in mouse pancreatic islets assessed as increase in glucose-dependent insulin secretion at 10 uM relative to control; assay type: functional, Pancreatic islet
Outline: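 Isolated mouse pancreatic islets; glucose-dependent insulin secretion measured at 2.8 mM and 11.1 mM glucose with compound at 10 uM.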

Chain of CYP2C9 (P11712 whole entry): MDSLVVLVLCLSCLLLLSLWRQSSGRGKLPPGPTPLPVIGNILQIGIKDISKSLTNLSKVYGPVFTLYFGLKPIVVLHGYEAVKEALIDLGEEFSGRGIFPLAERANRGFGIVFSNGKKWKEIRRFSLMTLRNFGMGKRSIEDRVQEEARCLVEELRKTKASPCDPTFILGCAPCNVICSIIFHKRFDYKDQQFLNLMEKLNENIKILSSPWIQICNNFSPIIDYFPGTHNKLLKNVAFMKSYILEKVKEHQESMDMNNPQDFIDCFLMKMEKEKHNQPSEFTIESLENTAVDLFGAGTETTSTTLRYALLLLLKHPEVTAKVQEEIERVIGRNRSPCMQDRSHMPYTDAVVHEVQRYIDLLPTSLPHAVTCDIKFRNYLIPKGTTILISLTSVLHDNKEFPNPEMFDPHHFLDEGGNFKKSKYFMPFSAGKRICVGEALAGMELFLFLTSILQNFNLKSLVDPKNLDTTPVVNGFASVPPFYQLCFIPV
Chain of CYP2D6 (P10635 whole entry): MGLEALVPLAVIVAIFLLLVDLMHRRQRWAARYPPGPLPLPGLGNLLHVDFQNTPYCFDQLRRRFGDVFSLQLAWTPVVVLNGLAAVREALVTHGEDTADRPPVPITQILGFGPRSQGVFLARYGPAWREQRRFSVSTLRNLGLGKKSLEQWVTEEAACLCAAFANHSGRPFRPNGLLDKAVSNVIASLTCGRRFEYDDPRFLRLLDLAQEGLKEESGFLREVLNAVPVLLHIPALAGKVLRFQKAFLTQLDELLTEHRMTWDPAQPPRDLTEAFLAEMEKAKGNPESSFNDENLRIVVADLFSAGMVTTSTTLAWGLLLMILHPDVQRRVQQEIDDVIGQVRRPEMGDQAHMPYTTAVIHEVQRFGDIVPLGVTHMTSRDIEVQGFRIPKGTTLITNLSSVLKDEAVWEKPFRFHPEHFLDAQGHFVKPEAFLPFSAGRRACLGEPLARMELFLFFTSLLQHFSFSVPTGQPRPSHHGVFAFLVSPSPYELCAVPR
Chain of CYP3A4 (P08684 whole entry): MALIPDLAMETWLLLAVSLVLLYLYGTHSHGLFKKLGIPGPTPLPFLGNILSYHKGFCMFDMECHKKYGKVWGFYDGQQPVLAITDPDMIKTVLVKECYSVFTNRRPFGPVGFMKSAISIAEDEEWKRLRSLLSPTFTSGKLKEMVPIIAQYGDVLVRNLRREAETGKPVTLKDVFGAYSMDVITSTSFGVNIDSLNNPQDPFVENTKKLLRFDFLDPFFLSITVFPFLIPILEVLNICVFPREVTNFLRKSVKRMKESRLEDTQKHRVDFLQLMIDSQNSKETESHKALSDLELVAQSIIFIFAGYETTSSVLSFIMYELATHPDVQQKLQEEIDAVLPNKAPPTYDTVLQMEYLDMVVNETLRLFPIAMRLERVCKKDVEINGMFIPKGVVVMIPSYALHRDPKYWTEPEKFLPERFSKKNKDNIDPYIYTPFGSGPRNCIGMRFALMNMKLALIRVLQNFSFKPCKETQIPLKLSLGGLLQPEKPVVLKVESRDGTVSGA
Chain of Cytochrome P450 2C9 (P11712 whole entry): as the sequence (P11712 whole entry) above
Chain of Cytochrome P450 2D6 (P10635 whole entry): as the sequence (P10635 whole entry) above
Chain of Cytochrome P450 3A4 (P08684 whole entry): as the sequence (P08684 whole entry) above

SMILES	EC50 [1] [nM]	metabolised at 0.5 h, 20 µM [2] [%]	metabolised at 0.5 h, 20 µM [3] [%]	metabolised at 0.5 h, 20 µM [4] [%]	metabolised at 0.5 h, 20 µM [5] [%]	clearance [6] [mL/min/kg]	Vd [7] [L/kg]	bioavailability [8] [%]	clearance [9] [mL/min/kg]	Vd [10] [L/kg]	bioavailability [11] [%]	inhibition at 10 µM (CYP3A4) [%]	inhibition at 10 µM (CYP2C9) [%]	inhibition at 10 µM (CYP2D6) [%]	pKa [16]	CL [17] [%]	Emax [18] [%]	also measured
Cc1ncn(C)c1-c1nnc([C@@H]2C[C@H](N(C)C(=O)c3cccc(C(F)(F)F)c3)CCO2)[nH]1	43	22	14	13	14	22.1	1.1	63	8.4	1.3	78	22	11	16	5.9	< 5		solubility [12]: > 2000 µg/mL; Papp [13]: 13.5 ×10⁻⁶ cm/s; NOAEL at 1 month [14]: 200 mg/kg; NOAEL at 1 month [15]: 180 mg/kg; Activity (Cytochrome P450 3A4): Not Active; Activity (Cytochrome P450 2C9): Not Active; Activity (Cytochrome P450 2D6): Not Active
Cc1ncn(C)c1NC(=O)[C@H]1CCC[C@@H](N(C)C(=O)c2cccc(C(F)(F)F)c2)C1	30	89	41	28	32	49.6	1.3	28	17.6	1.2	66	6.1	14	0	6.9	20	104	Activity (Mus musculus [19]): Dose-dependent effect; Activity (Mus musculus [20]): Active; Activity (Mus musculus [21]): Active; Activity (Mus musculus [22]): Active; Activity (Mus musculus [23]): Active; inhibition in vivo at 0.01 mg/kg (Mus musculus [24]): 9%; inhibition in vivo at 0.03 mg/kg (Mus musculus [25]): 11%; inhibition in vivo at 0.1 mg/kg (Mus musculus [26]): 12%; inhibition in vivo at 0.3 mg/kg (Mus musculus [27]): 27%; inhibition in vivo at 1 mg/kg (Mus musculus [28]): 34%; inhibition in vivo at 10 mg/kg (Mus musculus [29]): 47%; fold change (FC) [30]: 1.4
Cc1ncn(C)c1-c1nnc([C@H]2CCC[C@@H](N(C)C(=O)c3cccc(Cl)c3)C2)[nH]1	14	39	55	33	26	40.1	1	29	8.8	0.9	86	3.3	0	0			111	
